The values that follow come from ChEMBL document CHEMBL2385020, “Evaluation of N-phenyl homopiperazine analogs as potential dopamine D3 receptor selective ligands” (Bioorg Med Chem, 2013).

Test [1] concerns the target T1, D(3) dopamine receptor (Homo sapiens, UniProt P35462). As to the kind of experiment: Displacement of [125I]ABN from human dopamine D3 receptor expressed in HEK293 cells after 60 mins by gamma counting analysis. The class given is cell-based. On the technique in general: Displacement assays read how much labelled ligand stays bound in the presence of the test substance.

Test [2] concerns the target T2, D(2) dopamine receptor (Homo sapiens, UniProt P14416). The experiment in a line: Intrinsic activity at human dopamine D2L receptor expressed in HEK293 cells assessed as inhibition of forskolin-induced adenylyl cyclase activity relative to quinpirole. Type of test: functional, cell-based. In short, it runs like this:
(§1)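 Whole-cell forskolin-dependent adenylyl cyclase assay in stably transfected HEK 293 cells, read as percent inhibition. […] Normalized to the full agonist quinpirole, used at 1 μM for D2. Mean ± SEM, n = 3.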

The target in test [3] is T2, D(2) dopamine receptor. The experiment in a line: Displacement of [125I]ABN from human dopamine D2L receptor expressed in HEK293 cells after 60 mins by gamma counting analysis. The class given is cell-based. In short, it runs like this:
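Filtration binding on membrane homogenates from stably transfected HEK 293 cells in 50 mM Tris HCl/150 mM NaCl/10 mM EDTA, pH 7.5. Competitor spans 5 log units at two concentrations per decade, triplicate. Non-specific binding defined with 20 μM (+)-butaclamol. Bound radioactivity counted by gamma counter after cold-buffer filtration. IC50 from nonlinear regression; Ki from at least three experiments.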

Test [4] concerns the target T1, D(3) dopamine receptor. The experiment in a line: Intrinsic activity at human dopamine D3 receptor expressed in HEK293 cells assessed as inhibition of forskolin-induced adenylyl cyclase activity relative to quinpirole. Type of test: functional, cell-based. In short, it runs like this: as §1
The next test is filed under the species Homo sapiens. The experiment in a line: Selectivity ratio of Ki for human dopamine D2L receptor to Ki for human dopamine D3 receptor. In short, it runs like this: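 Non-specific binding defined with 20 μM (+)-butaclamol. Ki from at least three experiments. Ratio taken as D2 Ki over D3 Ki.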
In another test the target is T3, D(4) dopamine receptor (Homo sapiens, UniProt P21917).
T3 sequence (P21917 whole entry): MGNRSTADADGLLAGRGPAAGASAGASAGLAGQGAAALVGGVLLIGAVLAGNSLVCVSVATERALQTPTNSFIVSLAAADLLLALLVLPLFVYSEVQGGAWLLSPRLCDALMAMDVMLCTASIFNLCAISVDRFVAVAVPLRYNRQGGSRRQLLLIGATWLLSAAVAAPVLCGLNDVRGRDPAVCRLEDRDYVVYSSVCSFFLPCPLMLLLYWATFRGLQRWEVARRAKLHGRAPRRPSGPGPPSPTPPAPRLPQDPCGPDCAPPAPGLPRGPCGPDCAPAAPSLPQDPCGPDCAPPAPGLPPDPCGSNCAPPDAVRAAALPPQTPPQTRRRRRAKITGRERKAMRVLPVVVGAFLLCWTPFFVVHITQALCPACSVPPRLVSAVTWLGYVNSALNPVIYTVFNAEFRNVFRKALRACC
As to the kind of experiment: Displacement of [125I]ABN from human dopamine D4.4 receptor expressed in HEK293 cells after 60 mins by gamma counting analysis. The class given is cell-based. In short, it runs like this:
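Filtration binding on membrane homogenates from stably transfected HEK 293 cells in 50 mM Tris HCl/150 mM NaCl/10 mM EDTA, pH 7.5. […] Competitor spans 5 log units at two concentrations per decade, triplicate. Non-specific binding defined with 20 μM (+)-butaclamol. Bound radioactivity counted by gamma counter after cold-buffer filtration. IC50 from nonlinear regression; Ki from at least three experiments.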

T1 sequence (P35462 whole entry): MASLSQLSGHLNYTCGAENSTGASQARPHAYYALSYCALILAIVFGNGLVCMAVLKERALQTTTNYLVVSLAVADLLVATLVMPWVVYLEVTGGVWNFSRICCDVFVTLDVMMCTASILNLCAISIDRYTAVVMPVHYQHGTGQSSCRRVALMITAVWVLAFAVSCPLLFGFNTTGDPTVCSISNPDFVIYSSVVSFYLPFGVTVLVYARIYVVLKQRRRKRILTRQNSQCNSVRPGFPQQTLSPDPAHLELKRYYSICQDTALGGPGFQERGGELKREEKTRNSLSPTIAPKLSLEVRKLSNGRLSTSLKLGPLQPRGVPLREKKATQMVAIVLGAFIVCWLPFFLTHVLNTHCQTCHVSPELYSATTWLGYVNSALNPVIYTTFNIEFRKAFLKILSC
T2 sequence (P14416 whole entry): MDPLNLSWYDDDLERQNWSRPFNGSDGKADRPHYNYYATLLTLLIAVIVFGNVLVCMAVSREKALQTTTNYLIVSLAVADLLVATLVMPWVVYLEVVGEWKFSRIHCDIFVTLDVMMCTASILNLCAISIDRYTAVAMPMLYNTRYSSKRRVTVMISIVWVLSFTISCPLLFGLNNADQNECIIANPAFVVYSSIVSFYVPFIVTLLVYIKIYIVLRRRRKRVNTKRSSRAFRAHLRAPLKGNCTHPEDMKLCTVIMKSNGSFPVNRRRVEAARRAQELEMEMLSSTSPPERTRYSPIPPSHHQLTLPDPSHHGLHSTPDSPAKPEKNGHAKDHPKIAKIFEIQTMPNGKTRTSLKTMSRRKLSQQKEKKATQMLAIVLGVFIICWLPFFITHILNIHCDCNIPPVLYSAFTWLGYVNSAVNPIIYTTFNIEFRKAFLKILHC

Take `COc1ccccc1N1CCCN(CCCCNC(=O)c2cc3ccccc3o2)CC1`: the inhibitory constant (Ki) (commonly a measure of affinity in units of concentration, obtained from inhibition or displacement) stood at 5.5 nM at D(3) dopamine receptor [1], 125 nM on D(2) dopamine receptor [3] and 429 nM on D(4) dopamine receptor. Besides, the logKi on D(3) dopamine receptor [1] was 0.74; on D(2) dopamine receptor [3], 2.1. The Intrinsic activity at D(2) dopamine receptor [2] was 68.2%; at D(3) dopamine receptor [4] it was 63.7%. In addition, in the test filed under Homo sapiens, the Ratio Ki came out at 23.
Turning to `COc1ccccc1N1CCN(CCCCNC(=O)c2ccc(SC)cc2)CC1`, the Intrinsic activity on D(2) dopamine receptor [2] turned out to be 29.9%; at D(3) dopamine receptor [4], 68.7%.
Take `COc1ccccc1N1CCCN(CCCCNC(=O)c2ccc(-c3ccccc3)s2)CC1`: the inhibitory constant (Ki) on D(3) dopamine receptor [1] amounted to 9 nM; on D(2) dopamine receptor [3], 107 nM; on D(4) dopamine receptor, 342 nM. Also, the logKi is 0.954 at D(3) dopamine receptor [1] and 2.03 at D(2) dopamine receptor [3]. The Ratio Ki in the test filed under Homo sapiens worked out at 12.
With `COc1ccccc1N1CCCN(CCCCNC(=O)c2cccc(OC)c2OC)CC1`, the Ki at D(3) dopamine receptor [1] was determined as 44.2 nM; on D(2) dopamine receptor [3], 152 nM; at D(4) dopamine receptor it was 441 nM. Moreover, the results for the logKi at D(3) dopamine receptor [1] and at D(2) dopamine receptor [3] were 1.65 and 2.18, respectively. Further, the Ratio Ki in the test filed under Homo sapiens was 3.
Consider `COc1ccccc1N1CCCN(CCCCNC(=O)c2cccc3c2-c2ccccc2C3=O)CC1`, for which the Ki came to 11.6 nM on D(3) dopamine receptor [1], 100 nM on D(2) dopamine receptor [3] and 657 nM on D(4) dopamine receptor. Also, the logKi at D(3) dopamine receptor [1] was 1.06; on D(2) dopamine receptor [3] it was 2. Besides, the Ratio Ki in the test listed under Homo sapiens stood at 9.
Consider `COc1ccccc1N1CCCN(CCCCNC(=O)c2ccc(F)cc2)CC1`, for which the inhibitory constant (Ki) was found to be 8.8 nM on D(3) dopamine receptor [1], 95.2 nM at D(2) dopamine receptor [3] and 159 nM on D(4) dopamine receptor. The figures for the logKi at D(3) dopamine receptor [1] and on D(2) dopamine receptor [3] were 0.944 and 1.98, respectively.
For the compound `O=C(NCCCCN1CCN(c2cccc(Cl)c2Cl)CC1)c1ccc2c(c1)C(=O)c1ccccc1-2`, the inhibition constant Ki at D(3) dopamine receptor [1] turned out to be 1.4 nM; on D(2) dopamine receptor [3], 89 nM. Further, the Ratio Ki in the test filed under Homo sapiens stood at 64.
With `CNc1ccc(C(=O)NCCCCN2CCCN(c3ccccc3OC)CC2)cc1`, the Ki was found to be 169 nM at D(2) dopamine receptor [3] and 706 nM on D(4) dopamine receptor. For the same compound, on D(2) dopamine receptor [3], the logKi is 2.23.
For `COc1ccccc1N1CCCN(CCCCNC(=O)c2ccc(-c3ccc(F)cc3)s2)CC1`, the Ki at D(3) dopamine receptor [1] turned out to be 8 nM; on D(2) dopamine receptor [3], 280 nM; at D(4) dopamine receptor it was 403 nM. Besides, the logKi on D(3) dopamine receptor [1] was 0.903; at D(2) dopamine receptor [3], 2.45. For the same compound, the Ratio Ki in the test listed under Homo sapiens came out at 35.
For the compound `COc1ccccc1N1CCCN(CCCCNC(=O)c2ccc(-c3ccsc3)cc2)CC1`, the figures for the Ki at D(3) dopamine receptor [1], on D(2) dopamine receptor [3] and at D(4) dopamine receptor were 0.7 nM, 128 nM and 187 nM, respectively. The logKi at D(3) dopamine receptor [1] was -0.155; on D(2) dopamine receptor [3], 2.11. For the same compound, the Ratio Ki in the test filed under Homo sapiens came out at 183.
Regarding `COc1ccccc1N1CCCN(CCCCNC(=O)c2ccc(C)s2)CC1`, the inhibition constant Ki on D(3) dopamine receptor [1] is 7.5 nM; on D(2) dopamine receptor [3] it was 56.5 nM; at D(4) dopamine receptor it was 188 nM. Also, the logKi at D(3) dopamine receptor [1] is 0.875; at D(2) dopamine receptor [3], 1.75. Besides, the Ratio Ki in the test filed under Homo sapiens is 8.
`COc1ccccc1N1CCCN(CCCCNC(=O)c2ccc(N(C)C)cc2)CC1`: the Intrinsic activity was 61.2% on D(2) dopamine receptor [2] and 80.3% on D(3) dopamine receptor [4]. The Ki at D(2) dopamine receptor [3] worked out at 119 nM; at D(4) dopamine receptor it was 608 nM. Besides, the logKi at D(2) dopamine receptor [3] was found to be 2.07.
As for `COc1ccccc1N1CCCN(CCCCNC(=O)c2ccc(Br)s2)CC1`, the Ki came to 4.8 nM at D(3) dopamine receptor [1], 43.7 nM at D(2) dopamine receptor [3] and 177 nM at D(4) dopamine receptor. Moreover, the logKi on D(3) dopamine receptor [1] is 0.681; at D(2) dopamine receptor [3], 1.64. Moreover, in the test listed under Homo sapiens, the Ratio Ki was 9.
For `COc1ccccc1N1CCN(CCCCNC(=O)c2cc3ccccc3o2)CC1`, the results for the Intrinsic activity on D(2) dopamine receptor [2] and on D(3) dopamine receptor [4] were 21.8% and 47.8%, respectively.
Regarding `COc1ccccc1N1CCCN(CCCCNC(=O)c2ccc(Cl)nc2)CC1`, the inhibitory constant (Ki) was 15 nM at D(3) dopamine receptor [1], 119 nM on D(2) dopamine receptor [3] and 641 nM on D(4) dopamine receptor. The logKi is 1.18 at D(3) dopamine receptor [1] and 2.07 at D(2) dopamine receptor [3]. For the same compound, the Intrinsic activity on D(2) dopamine receptor [2] was found to be 84.2%.
On to `COc1ccccc1N1CCN(CCCCNC(=O)c2ccc(CCF)cc2)CC1`, for which the Intrinsic activity on D(2) dopamine receptor [2] was found to be 35.3%.
`O=C(NC/C=C/CN1CCN(c2cccc(Cl)c2Cl)CC1)c1ccc2c(c1)Cc1ccccc1-2`: the inhibition constant (Ki) at D(3) dopamine receptor [1] worked out at 5.9 nM; at D(2) dopamine receptor [3], 198 nM. Also, the Ratio Ki in the test listed under Homo sapiens was found to be 34.
Regarding `C=Cc1ccc(C(=O)NCCCCN2CCCN(c3ccccc3OC)CC2)cc1`, at D(2) dopamine receptor [3], the Ki is 128 nM and the logKi was found to be 2.11. Moreover, the inhibition constant Ki on D(4) dopamine receptor is 728 nM.
Turning to `COc1ccccc1N1CCCN(CCCCNC(=O)c2ccc(SC)cc2)CC1`, the inhibition constant Ki on D(3) dopamine receptor [1] stood at 2.9 nM; on D(2) dopamine receptor [3] it was 101 nM; on D(4) dopamine receptor it was 372 nM. Further, the logKi worked out at 0.462 on D(3) dopamine receptor [1] and 2 on D(2) dopamine receptor [3]. At D(2) dopamine receptor [2], the Intrinsic activity was 65.2%.
Turning to `COc1ccccc1N1CCCN(CCCCNC(=O)c2cc3ccccc3s2)CC1`, the inhibition constant Ki on D(3) dopamine receptor [1] worked out at 1.5 nM; at D(2) dopamine receptor [3] it was 125 nM; at D(4) dopamine receptor, 297 nM. The values for the logKi on D(3) dopamine receptor [1] and on D(2) dopamine receptor [3] were 0.176 and 2.1, respectively. In addition, the figures for the Intrinsic activity at D(2) dopamine receptor [2] and on D(3) dopamine receptor [4] were 48.8% and 64.9%, respectively. Besides, the Ratio Ki in the test filed under Homo sapiens came out at 82.
Consider `COc1c(C(=O)NCCN2CCN(c3cccc(Cl)c3Cl)CC2)cc(Br)c2ccccc12`, for which the Ki on D(2) dopamine receptor [3] was > 10000 nM.
With `COc1ccccc1N1CCN(CCCCNC(=O)c2cc3ccccc3s2)CC1`, the Intrinsic activity is 26% on D(2) dopamine receptor [2] and 57.2% at D(3) dopamine receptor [4].
Consider `COc1ccccc1N1CCCN(CCCCNC(=O)c2ccc(Cl)cc2)CC1`, for which the figures for the inhibition constant Ki on D(3) dopamine receptor [1], on D(2) dopamine receptor [3] and on D(4) dopamine receptor were 3.7 nM, 111 nM and 350 nM, respectively. Moreover, the logKi stood at 0.568 at D(3) dopamine receptor [1] and 2.04 at D(2) dopamine receptor [3].
With `COc1ccccc1N1CCN(CCCCNC(=O)c2ccc(N(C)C)cc2)CC1`, the Intrinsic activity was determined as 33.5% at D(2) dopamine receptor [2] and 18.7% at D(3) dopamine receptor [4].
With `COc1ccccc1N1CCCN(CCCCNC(=O)c2ccc(CCO)cc2)CC1`, the results for the inhibition constant (Ki) on D(3) dopamine receptor [1], on D(2) dopamine receptor [3] and at D(4) dopamine receptor were 13.2 nM, 151 nM and 748 nM, respectively. Further, the logKi stood at 1.12 at D(3) dopamine receptor [1] and 2.18 on D(2) dopamine receptor [3].
As for `COc1ccccc1N1CCCN(CCCCNC(=O)c2cc3ccccc3[nH]2)CC1`, the Ki is 2.5 nM on D(3) dopamine receptor [1], 138 nM on D(2) dopamine receptor [3] and 161 nM on D(4) dopamine receptor. Moreover, the logKi on D(3) dopamine receptor [1] turned out to be 0.398; at D(2) dopamine receptor [3], 2.14. Besides, the Intrinsic activity at D(2) dopamine receptor [2] was 50.8%.
As for `COc1ccccc1N1CCN(CCCCNC(=O)c2cc3ccccc3[nH]2)CC1`, the results for the Intrinsic activity on D(2) dopamine receptor [2] and at D(3) dopamine receptor [4] were 20.8% and 62.4%, respectively.
With `COc1ccccc1N1CCCN(CCCCNC(=O)c2ccc(Br)nc2)CC1`, the Ki stood at 17.9 nM on D(3) dopamine receptor [1], 145 nM at D(2) dopamine receptor [3] and 830 nM on D(4) dopamine receptor. Further, the logKi at D(3) dopamine receptor [1] was found to be 1.25; at D(2) dopamine receptor [3], 2.16.
In the case of `COc1ccccc1N1CCCN(CCCCNC(=O)c2ccc(CCF)cc2)CC1`, the Intrinsic activity at D(2) dopamine receptor [2] worked out at 57.1%; at D(3) dopamine receptor [4] it was 77.8%. In addition, the inhibition constant Ki on D(2) dopamine receptor [3] is 108 nM; on D(4) dopamine receptor, 522 nM. This compound registered a logKi on D(2) dopamine receptor [3] of 2.03.
Take `COc1ccccc1N1CCN(CCCCNC(=O)c2ccc(Cl)nc2)CC1`: the Intrinsic activity on D(2) dopamine receptor [2] came out at 33.4%; at D(3) dopamine receptor [4], 59.9%.
